Measurements reported in ChEMBL document CHEMBL3593173, “Discovery of novel N-(5-(tert-butyl)isoxazol-3-yl)-N'-phenylurea analogs as potent FLT3 inhibitors and evaluation of their activity against acute myeloid leukemia in vitro and in vivo” (Bioorg Med Chem, 2015).
Converted amounts (≈) assume the structure as drawn.

Experiments:
MV4-11 = test: Cytotoxicity against human MV4-11 cells incubated for 72 hrs by MTT assay; format: functional, cell-based; details: MV4-11, 72 h
Method in brief: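 Leukemia cells were grown with 10% FBS at 37 °C in 5% CO₂; MV4-11 was kept in IMDM. Cells were seeded at 1–4 × 10⁴ per well, and an equal volume of medium containing increasing inhibitor concentrations was added. MTT was added for 2–4 h, formazan was dissolved in DMSO, and OD was read at 570 nm to derive IC50.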

[1] = Solubility in MeOH solution; format: physicochemical
[2] = Solubility in EtOH solution; format: physicochemical

solubility [1] [µg/mL]	solubility [2] [µg/mL]	Compound	IC50 (MV4-11) [nM]
–	–	Cc1ccc2nc(-c3ccc(NC(=O)Nc4cc(C(C)(C)C)on4)cc3)cn2c1	4.08
–	–	CC(C)(C)c1cc(NC(=O)Nc2ccc(-c3cn4cc(Br)ccc4n3)cc2)no1	44.5
–	–	CC(C)(C)c1cc(NC(=O)Nc2ccc(-c3cn4ncccc4n3)cc2)no1	59
–	–	CC(C)(C)c1cc(NC(=O)Nc2ccc(-c3cn4ccc(Cl)cc4n3)cc2)no1	5.91
–	–	CC(C)(C)c1cc(NC(=O)Nc2ccc(-c3cn4c(Cl)cccc4n3)cc2)no1	56.1
–	–	CC(C)(C)c1cc(NC(=O)Nc2ccc(-c3cn4cc(Cl)ccc4n3)cc2)no1	24.8
5280 (≈ 14.1 mM)	4070 (≈ 10.8 mM)	CC(C)(C)c1cc(NC(=O)Nc2ccc(-c3cn4ccccc4n3)cc2)no1	3.09
–	–	CCOc1ccn2cc(-c3ccc(NC(=O)Nc4cc(C(C)(C)C)on4)cc3)nc2c1	11.6
–	–	CC(C)(C)c1cc(NC(=O)Nc2ccc(-c3cn4cccc(Cl)c4n3)cc2)no1	353
–	–	CC(C)(C)c1cc(NC(=O)Nc2ccc(-c3cc4ccccc4o3)cc2)no1	195
–	–	CC(=O)Oc1ccn2cc(-c3ccc(NC(=O)Nc4cc(C(C)(C)C)on4)cc3)nc2c1	29.4
–	–	Cc1cccc2nc(-c3ccc(NC(=O)Nc4cc(C(C)(C)C)on4)cc3)cn12	20.2
–	–	CC(C)(C)c1cc(NC(=O)Nc2ccc(-c3cn4cc(C5CC5)ccc4n3)cc2)no1	15.8
–	–	CC(C)(C)c1cc(NC(=O)Nc2ccc(-c3nc4ccccc4s3)cc2)no1	172
–	–	CC(C)(C)c1cc(NC(=O)Nc2ccc(-c3cc4ccccc4s3)cc2)no1	> 900
